Experimental data taken from ChEMBL document CHEMBL2029265, “2-(Pyrrolidin-1-yl)ethyl-3,4-dihydroisoquinolin-1(2H)-one derivatives as potent and selective histamine-3 receptor antagonists” (J Med Chem, 2012).
Activity calls are given as the source filed them. The rule behind the calls is not given here.

Experiments:
[1] = molecular target: T1, Histamine H3 receptor (Homo sapiens, UniProt Q9Y5N1); experiment: Displacement of [3H]-(R)-alpha-methylhistamine from human H3 receptor expressed in HEK293T cells after 120 mins by scintillation counting; type: cell-based, HEK-293T
T1 sequence (Q9Y5N1 whole entry): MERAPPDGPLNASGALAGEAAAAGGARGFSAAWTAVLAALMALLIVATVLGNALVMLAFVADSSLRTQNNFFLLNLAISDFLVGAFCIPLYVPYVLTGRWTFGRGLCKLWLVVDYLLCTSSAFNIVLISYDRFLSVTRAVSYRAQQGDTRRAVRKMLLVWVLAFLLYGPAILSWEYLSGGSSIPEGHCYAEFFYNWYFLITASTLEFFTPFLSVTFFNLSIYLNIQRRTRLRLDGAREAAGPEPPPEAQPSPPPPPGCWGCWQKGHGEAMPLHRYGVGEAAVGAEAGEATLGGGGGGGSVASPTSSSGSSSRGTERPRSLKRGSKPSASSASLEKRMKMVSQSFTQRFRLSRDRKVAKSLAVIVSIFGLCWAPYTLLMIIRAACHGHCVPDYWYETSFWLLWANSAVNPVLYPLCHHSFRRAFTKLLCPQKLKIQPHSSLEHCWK

[2] = molecular target: hERG (KCNH2) (Homo sapiens, UniProt Q12809); experiment: Inhibition of human ERG at 10 uM by IonWorks assay
[3] = molecular target: Histamine H3 receptor (Rattus norvegicus, UniProt Q9QYN8); experiment: Displacement of [3H]-(R)-alpha-methylhistamine from rat H3 receptor expressed in HEK293T cells after 120 mins by scintillation counting; type: cell-based, HEK-293T
Sequence of Histamine H3 receptor (Rattus norvegicus, UniProt Q9QYN8) (Q9QYN8 whole entry): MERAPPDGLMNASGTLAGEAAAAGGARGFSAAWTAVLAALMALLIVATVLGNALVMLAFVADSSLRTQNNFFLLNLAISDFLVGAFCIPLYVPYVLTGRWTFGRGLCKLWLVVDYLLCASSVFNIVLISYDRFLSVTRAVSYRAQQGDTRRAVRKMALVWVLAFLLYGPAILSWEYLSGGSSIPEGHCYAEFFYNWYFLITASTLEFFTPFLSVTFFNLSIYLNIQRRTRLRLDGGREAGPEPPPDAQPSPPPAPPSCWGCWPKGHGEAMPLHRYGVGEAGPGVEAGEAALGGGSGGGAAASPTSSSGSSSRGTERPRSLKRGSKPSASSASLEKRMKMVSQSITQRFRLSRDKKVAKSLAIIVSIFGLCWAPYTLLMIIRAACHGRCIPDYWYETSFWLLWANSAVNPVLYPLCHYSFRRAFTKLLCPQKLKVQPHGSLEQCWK

[4] = molecular target: T1, Histamine H3 receptor; experiment: Inverse agonist activity at human H3 receptor expressed in HEK293T cells assessed as inhibition of {35S]GTPgamma binding relative to basal level; type: cell-based; settings: HEK-293T, concentration not given here
Method in brief: (§1)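 Basal [35S]GTPγS binding was measured in membranes from HEK cells expressing human H3 receptor, across a range of concentrations. EC50 and maximal inhibition relative to basal binding were derived.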

[5] = molecular target: T1, Histamine H3 receptor; experiment: Inverse agonist activity at human H3 receptor expressed in HEK293T cells assessed as inhibition of {35S]GTPgamma binding; type: cell-based; settings: HEK-293T; method in brief: as §1
[6] = tested on: Rattus norvegicus; experiment: Inhibition of (R)-alpha-methylhistamine-induced water consumption in rat dispogenia model at 3 to 10 mg/kg, ip administered 30 mins prior (R)-alpha-methylhistamine challenge measured over 1 hr; type: functional, organism-based
Method in brief: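 Rat dipsogenia model: test article was given ip at 3 or 10 mg/kg 30 min before the H3 agonist (R)-α-methylhistamine. Water consumed during the 1 h after agonist dosing was recorded and compared with vehicle and agonist-alone groups (p < 0.05).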

[7] = molecular target: Histamine H2 receptor (Homo sapiens, UniProt P25021); experiment: Binding affinity to H2 receptor
Sequence of Histamine H2 receptor (P25021 whole entry): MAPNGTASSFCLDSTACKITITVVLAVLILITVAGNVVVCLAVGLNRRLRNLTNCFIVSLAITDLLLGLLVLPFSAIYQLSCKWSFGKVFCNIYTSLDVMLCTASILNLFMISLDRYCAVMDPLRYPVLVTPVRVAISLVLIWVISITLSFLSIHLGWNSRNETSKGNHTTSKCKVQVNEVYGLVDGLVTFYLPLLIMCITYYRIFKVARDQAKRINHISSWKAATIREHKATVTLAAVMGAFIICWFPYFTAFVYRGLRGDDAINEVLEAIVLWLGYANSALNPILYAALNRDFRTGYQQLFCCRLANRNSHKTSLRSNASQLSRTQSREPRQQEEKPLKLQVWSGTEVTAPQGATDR

[8] = molecular target: T2, Alpha-2A adrenergic receptor (Homo sapiens, UniProt P08913); experiment: Binding affinity to alpha-2A receptor
T2 sequence (P08913 whole entry): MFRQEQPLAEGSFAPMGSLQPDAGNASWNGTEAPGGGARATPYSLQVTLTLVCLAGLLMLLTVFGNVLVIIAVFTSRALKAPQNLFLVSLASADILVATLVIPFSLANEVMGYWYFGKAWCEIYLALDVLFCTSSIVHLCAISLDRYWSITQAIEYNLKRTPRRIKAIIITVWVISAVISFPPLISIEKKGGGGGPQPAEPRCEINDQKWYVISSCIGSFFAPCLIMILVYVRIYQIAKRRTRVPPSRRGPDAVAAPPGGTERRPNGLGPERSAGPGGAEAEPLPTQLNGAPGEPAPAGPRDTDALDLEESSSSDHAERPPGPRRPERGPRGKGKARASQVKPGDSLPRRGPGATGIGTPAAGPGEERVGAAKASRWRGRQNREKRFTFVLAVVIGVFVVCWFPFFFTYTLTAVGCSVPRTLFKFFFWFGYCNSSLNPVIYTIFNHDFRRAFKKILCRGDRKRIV

[9] = molecular target: Sodium-dependent serotonin transporter (Homo sapiens, UniProt P31645); experiment: Binding affinity to 5-HT transporter
Sequence of Sodium-dependent serotonin transporter (P31645 whole entry): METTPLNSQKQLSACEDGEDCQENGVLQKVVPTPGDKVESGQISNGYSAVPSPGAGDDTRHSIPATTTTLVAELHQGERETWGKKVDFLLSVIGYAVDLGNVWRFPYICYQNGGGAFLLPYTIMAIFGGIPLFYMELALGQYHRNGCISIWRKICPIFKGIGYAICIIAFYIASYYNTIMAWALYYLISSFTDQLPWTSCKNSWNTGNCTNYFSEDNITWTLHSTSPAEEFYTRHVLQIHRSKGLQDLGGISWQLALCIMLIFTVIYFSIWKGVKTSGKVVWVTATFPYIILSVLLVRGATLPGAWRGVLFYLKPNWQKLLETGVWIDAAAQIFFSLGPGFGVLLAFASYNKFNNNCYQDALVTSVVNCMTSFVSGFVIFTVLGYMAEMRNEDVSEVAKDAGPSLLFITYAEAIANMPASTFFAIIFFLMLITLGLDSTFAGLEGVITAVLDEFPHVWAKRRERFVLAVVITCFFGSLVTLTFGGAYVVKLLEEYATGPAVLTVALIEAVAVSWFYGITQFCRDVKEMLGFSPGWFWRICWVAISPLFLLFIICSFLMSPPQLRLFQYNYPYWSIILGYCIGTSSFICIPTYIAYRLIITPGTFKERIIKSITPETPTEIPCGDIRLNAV

[10] = molecular target: Histamine H1 receptor (Homo sapiens, UniProt P35367); experiment: Binding affinity to H1 receptor
Sequence of Histamine H1 receptor (P35367 whole entry): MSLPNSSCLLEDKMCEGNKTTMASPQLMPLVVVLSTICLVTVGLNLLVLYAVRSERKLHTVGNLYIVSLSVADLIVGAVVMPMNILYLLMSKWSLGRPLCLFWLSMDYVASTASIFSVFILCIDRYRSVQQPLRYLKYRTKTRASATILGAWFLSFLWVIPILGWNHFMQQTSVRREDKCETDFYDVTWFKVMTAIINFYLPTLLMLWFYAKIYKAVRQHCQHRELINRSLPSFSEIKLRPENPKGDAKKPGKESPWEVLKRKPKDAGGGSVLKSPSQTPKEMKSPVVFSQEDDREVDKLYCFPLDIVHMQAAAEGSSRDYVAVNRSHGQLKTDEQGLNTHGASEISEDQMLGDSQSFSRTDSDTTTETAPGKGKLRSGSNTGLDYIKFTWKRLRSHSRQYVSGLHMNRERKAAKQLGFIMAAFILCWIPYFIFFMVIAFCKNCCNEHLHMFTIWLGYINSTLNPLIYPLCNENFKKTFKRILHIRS

[11] = molecular target: T3, 5-hydroxytryptamine receptor 1A (Homo sapiens, UniProt P08908); experiment: Binding affinity to 5-HT1A receptor
T3 sequence (P08908 whole entry): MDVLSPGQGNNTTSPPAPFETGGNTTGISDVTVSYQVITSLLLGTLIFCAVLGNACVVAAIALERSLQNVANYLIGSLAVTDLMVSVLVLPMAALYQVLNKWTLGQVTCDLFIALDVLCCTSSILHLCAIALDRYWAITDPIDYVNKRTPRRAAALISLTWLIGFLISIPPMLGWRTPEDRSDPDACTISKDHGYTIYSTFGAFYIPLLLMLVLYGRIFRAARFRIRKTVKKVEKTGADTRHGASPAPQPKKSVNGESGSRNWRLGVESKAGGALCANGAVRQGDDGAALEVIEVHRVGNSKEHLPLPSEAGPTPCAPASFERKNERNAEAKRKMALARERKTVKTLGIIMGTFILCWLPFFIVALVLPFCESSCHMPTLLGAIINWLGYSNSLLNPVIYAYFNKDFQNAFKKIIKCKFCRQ

[12] = molecular target: Sodium-dependent dopamine transporter (Homo sapiens, UniProt Q01959); experiment: Binding affinity to DAT
[13] = molecular target: Voltage-gated inwardly rectifying potassium channel KCNH2 (Homo sapiens, UniProt Q12809); experiment: Inhibition of human ERG by IonWorks assay
Sequence of Voltage-gated inwardly rectifying potassium channel KCNH2 (Q12809 whole entry): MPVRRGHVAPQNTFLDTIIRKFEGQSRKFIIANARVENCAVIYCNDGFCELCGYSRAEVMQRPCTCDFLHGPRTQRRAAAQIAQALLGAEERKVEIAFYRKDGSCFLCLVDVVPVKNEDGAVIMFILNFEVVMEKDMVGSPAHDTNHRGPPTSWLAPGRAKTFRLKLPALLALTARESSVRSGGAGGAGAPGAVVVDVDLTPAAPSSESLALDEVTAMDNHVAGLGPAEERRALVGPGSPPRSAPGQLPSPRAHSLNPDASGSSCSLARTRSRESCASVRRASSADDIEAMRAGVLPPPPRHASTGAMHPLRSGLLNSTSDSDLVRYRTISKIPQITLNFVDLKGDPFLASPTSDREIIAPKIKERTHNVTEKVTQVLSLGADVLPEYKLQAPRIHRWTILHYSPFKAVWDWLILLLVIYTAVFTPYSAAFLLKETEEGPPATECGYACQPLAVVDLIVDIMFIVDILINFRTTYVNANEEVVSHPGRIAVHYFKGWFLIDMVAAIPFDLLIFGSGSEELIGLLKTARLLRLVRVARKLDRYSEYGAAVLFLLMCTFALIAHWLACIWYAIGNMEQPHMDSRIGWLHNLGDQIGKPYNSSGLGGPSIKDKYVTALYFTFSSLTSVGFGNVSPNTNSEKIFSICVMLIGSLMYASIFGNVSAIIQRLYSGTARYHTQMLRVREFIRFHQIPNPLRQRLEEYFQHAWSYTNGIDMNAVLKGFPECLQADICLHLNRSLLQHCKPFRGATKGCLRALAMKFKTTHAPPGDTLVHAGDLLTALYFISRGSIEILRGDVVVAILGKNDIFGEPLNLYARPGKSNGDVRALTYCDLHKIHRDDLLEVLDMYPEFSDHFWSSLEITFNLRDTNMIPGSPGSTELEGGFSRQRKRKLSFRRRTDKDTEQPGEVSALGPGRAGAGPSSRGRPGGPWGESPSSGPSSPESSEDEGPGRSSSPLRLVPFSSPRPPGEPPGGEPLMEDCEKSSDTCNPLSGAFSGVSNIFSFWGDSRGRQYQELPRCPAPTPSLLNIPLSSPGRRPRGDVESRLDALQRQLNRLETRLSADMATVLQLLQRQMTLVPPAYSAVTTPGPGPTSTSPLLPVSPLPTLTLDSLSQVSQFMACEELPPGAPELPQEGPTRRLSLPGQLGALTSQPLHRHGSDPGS

[14] = molecular target: D(2) dopamine receptor (Homo sapiens, UniProt P14416); experiment: Binding affinity to D2 receptor
Sequence of D(2) dopamine receptor (P14416 whole entry): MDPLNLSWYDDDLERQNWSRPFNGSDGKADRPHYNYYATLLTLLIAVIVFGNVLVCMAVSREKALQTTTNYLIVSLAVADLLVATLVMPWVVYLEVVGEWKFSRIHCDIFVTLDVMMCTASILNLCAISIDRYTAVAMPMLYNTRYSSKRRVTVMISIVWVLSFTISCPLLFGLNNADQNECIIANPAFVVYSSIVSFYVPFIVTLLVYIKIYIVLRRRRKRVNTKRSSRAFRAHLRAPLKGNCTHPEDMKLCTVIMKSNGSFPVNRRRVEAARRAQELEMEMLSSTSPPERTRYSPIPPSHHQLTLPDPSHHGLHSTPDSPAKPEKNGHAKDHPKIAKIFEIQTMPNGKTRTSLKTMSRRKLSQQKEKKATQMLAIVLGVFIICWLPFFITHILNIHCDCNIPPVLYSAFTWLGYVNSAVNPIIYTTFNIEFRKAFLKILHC

[15] = molecular target: 5-hydroxytryptamine receptor 2B (Homo sapiens, UniProt P41595); experiment: Binding affinity to 5-HT2B receptor
Sequence of 5-hydroxytryptamine receptor 2B (P41595 whole entry): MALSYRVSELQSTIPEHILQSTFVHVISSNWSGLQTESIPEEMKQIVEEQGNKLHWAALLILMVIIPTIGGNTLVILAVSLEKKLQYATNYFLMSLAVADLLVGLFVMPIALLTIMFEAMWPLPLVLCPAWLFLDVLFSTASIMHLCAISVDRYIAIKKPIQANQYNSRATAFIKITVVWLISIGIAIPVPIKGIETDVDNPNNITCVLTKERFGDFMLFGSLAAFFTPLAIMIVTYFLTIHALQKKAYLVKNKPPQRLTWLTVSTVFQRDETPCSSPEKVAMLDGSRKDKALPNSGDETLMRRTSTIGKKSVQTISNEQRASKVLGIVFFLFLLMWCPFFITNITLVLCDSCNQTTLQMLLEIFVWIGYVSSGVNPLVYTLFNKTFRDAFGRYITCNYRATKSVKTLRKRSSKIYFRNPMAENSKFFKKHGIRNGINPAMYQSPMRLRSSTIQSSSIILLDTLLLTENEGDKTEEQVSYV

[16] = molecular target: 5-hydroxytryptamine receptor 6 (Homo sapiens, UniProt P50406); experiment: Binding affinity to 5-HT6 receptor
Sequence of 5-hydroxytryptamine receptor 6 (P50406 whole entry): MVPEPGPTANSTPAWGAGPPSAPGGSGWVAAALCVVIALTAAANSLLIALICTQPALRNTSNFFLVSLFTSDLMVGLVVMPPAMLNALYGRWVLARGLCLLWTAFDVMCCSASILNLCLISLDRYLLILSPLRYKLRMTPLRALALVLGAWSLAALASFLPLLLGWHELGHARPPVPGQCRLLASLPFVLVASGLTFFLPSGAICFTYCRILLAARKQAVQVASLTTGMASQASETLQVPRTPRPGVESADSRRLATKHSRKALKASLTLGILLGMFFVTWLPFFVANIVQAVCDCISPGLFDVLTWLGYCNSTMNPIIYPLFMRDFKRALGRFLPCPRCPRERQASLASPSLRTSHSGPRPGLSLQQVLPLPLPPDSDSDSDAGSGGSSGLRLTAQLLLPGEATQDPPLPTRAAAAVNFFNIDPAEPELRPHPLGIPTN

| SMILES | Ki [1] | Ki [3] | IC50 [13] | other results |
| --- | --- | --- | --- | --- |
| O=C1c2ccc(-c3cccc(C(F)(F)F)c3)cc2CCN1CCN1CCCC1 | 6.4 nM | 182 nM | – | – |
| O=C1c2ccc(-c3ccc(F)c(F)c3)cc2CCN1CCN1CCCC1 | 7.7 nM | 82 nM | – | – |
| CN(C)C(=O)c1ccc(-c2ccc3c(c2)CCN(CCN2CCCC2)C3=O)cc1 | – | – | – | inhibition [4]: 65%; Activity [5]: Dose-dependent effect; inhibition [6]: Active |
| O=C1c2ccc(-c3ccc(C(F)(F)F)cc3)cc2CCN1CCN1CCCC1 | 9.3 nM | 101 nM | – | – |
| N#Cc1ccc(-c2ccc3c(c2)CCN(CCCN2CCCC2)C3=O)cc1 | 6.9 nM | 270 nM | – | – |
| O=C(NC1CCCC1)c1ccc(-c2ccc3c(c2)CCN(CCN2CCCC2)C3=O)cc1 | 1.9 nM | – | 8200 nM | Ki [7]: > 10000 nM; Ki [8]: > 3000 nM; Ki [9]: 170 nM; Ki [10]: 9620 nM; Ki [11]: 8720 nM; Ki [12]: > 10000 nM; Ki [14]: > 10000 nM; Ki [15]: > 10000 nM; Ki [16]: > 10000 nM |
| O=C(c1ccc(-c2ccc3c(c2)CCN(CCN2CCCC2)C3=O)c(F)c1)N1CCCC1 | 3.2 nM | – | 11300 nM | – |
| C[C@H]1CCCN1CCN1CCc2cc(-c3ccc(C#N)cc3)ccc2C1=O | – | 49 nM | – | – |
| O=C(c1ccc(-c2ccc3c(c2)CCN(CCN2CCCC2)C3=O)cc1)N1CCCC1 | 2.4 nM | – | – | – |
| N#Cc1ccc(-c2ccc3c(c2)CCN(CCN2CCCC2)C3=O)cc1 | 3.9 nM | 25 nM | – | – |
| O=C(NC1CCC1)c1ccc(-c2ccc3c(c2)CCN(CCN2CCCC2)C3=O)cc1 | 2.1 nM | – | 2500 nM | – |
| CCNC(=O)c1ccc(-c2ccc3c(c2)CCN(CCN2CCCC2)C3=O)cc1 | 1.2 nM | – | – | – |
| CNC(=O)c1ccc(-c2ccc3c(c2)CCN(CCN2CCCC2)C3=O)cc1 | 1.3 nM | – | – | – |
| C[C@H]1CCCN1C(=O)c1ccc(-c2ccc3c(c2)CCN(CCN2CCCC2)C3=O)cc1 | 1.7 nM | – | 12000 nM | Ki [7]: > 10000 nM; Ki [8]: > 3000 nM; Ki [9]: 390 nM; Ki [10]: 7010 nM; Ki [11]: 9040 nM; Ki [12]: > 10000 nM; Ki [14]: > 10000 nM; Ki [15]: > 10000 nM; Ki [16]: > 10000 nM |
| CN(C)C(=O)c1ccc(-c2ccc3c(c2)CCN(CCN2CCCC2)C3=O)c(F)c1 | 3.1 nM | – | 32500 nM | – |
| O=C1c2ccc(-c3cccc(OC(F)(F)F)c3)cc2CCN1CCN1CCCC1 | 28.4 nM | 276 nM | – | – |

Continued by falling Ki [1], values first:

| Ki [1] | Ki [3] | SMILES | IC50 [13] | other results |
| --- | --- | --- | --- | --- |
| 23.8 nM | – | C[C@@H]1CCCN1CCN1Cc2cc(-c3ccc(C#N)cc3)ccc2C1=O | – | inhibition at 10 µM [2]: 98% |
| 14.1 nM | 174 nM | O=C1c2ccc(-c3ccccc3F)cc2CCN1CCN1CCCC1 | – | – |
| 12.7 nM | 110 nM | C[C@H]1CCCN1CCN1CCc2cc(-c3ccc(F)cc3)ccc2C1=O | – | – |
| 11.4 nM | 145 nM | O=C1c2ccc(-c3ccccc3)cc2CCN1CCN1CCCC1 | – | – |
| 11 nM | 86 nM | O=C1c2ccc(-c3ccc(F)cc3)cc2CCN1CCN1CCCC1 | – | – |
| 1.6 nM | – | O=C(c1ccc(-c2ccc3c(c2)CCN(CCN2CCCC2)C3=O)cc1Cl)N1CCCC1 | 9300 nM | – |
| 1.3 nM | – | O=C(c1ccc(-c2ccc3c(c2)CCN(CCN2CCCC2)C3=O)cc1F)N1CCCC1 | 8800 nM | – |
| 1.2 nM | 23 nM | C[C@@H]1CCCN1CCN1CCc2cc(-c3ccc(F)cc3)ccc2C1=O | 300 nM | – |
